{
  "source": "PubChem BioAssay AID617",
  "about": "(SRMLSC, 2007)",
  "data": [
    {"system": "E. coli BW25113 ΔtolC growth inhibition, OD615", "experiment": "E. coli ΔtolC antibacterial growth inhibition – strain BW25113 ΔtolC::kan, dose response (AID 617)", "summary_of_the_method": "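System – E. coli BW25113 ΔtolC::kan bacteria · Input – inoculum from 1:1000-diluted 1.5 h subculture · Buffer or medium – LB plus kanamycin · Compound – serial dilution series of compound · Timing – bacterial growth with compound for 20 h, 37 °C · Measured by – OD615 · Read-out basis – growth-inhibition IC50 from four-parameter logistic curve, bounds set to 0% and 100% · Benchmarks – chloramphenicol 30 µM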", "units": {"IC50": "µM"}, "values": [
      {"compound": "CCOc1cccc(NC(=O)C2CC(=O)N(C)C(=Nc3cccc(F)c3)S2)c1", "note": "(centres undefined)", "IC50": 15.1},
      {"compound": "O=C1OC(c2ccc(O)cc2)(c2ccc(O)cc2)c2ccccc21", "IC50": 4.01},
      {"compound": "COc1cccc(-c2csc(N3CCN(C(=O)C4CCCCC4)CC3)n2)c1", "IC50": 16.8},
      {"compound": "CCn1cc(C(=O)OCC(=O)OC2CC(C)CCC2C(C)C)c(=O)c2ccc(C)nc21", "note": "(centres undefined)", "IC50": 7.52},
      {"compound": "COc1ccc(Nc2nc(N3CCCC3)c3ccccc3n2)cc1", "IC50": 18.3},
      {"compound": "O=C(NCCCc1ccccc1)c1ccccc1O", "IC50": 9.34},
      {"compound": "Clc1ccc(OCCn2ccnc2)c2ccccc12", "IC50": 5.58},
      {"compound": "CC1CCCC(C)N1C(=O)CN1CCN(c2nc(-c3ccc(F)cc3)cs2)CC1", "note": "(centres undefined)", "IC50": 12},
      {"compound": "CC(C)c1nc(N2CCN(C(=O)c3ccco3)CC2)c2c3c(sc2n1)CCCC3", "IC50": 13.6},
      {"compound": "COc1cccc(NC(=O)Nc2nnc(N3CCCCC3C)s2)c1", "note": "(centres undefined)", "IC50": 8.43},
      {"compound": "C=CCn1c(NC(C)c2cc(Cl)ccc2O)nc2ccccc21", "note": "(centres undefined)", "IC50": 6.8},
      {"compound": "CCCCOn1c(C)c(C(=O)OCC)c2c3nonc3ccc21", "IC50": 18.4},
      {"compound": "Cn1c(Oc2ccccc2NCc2cc(Br)ccc2O)cc(=O)n(C)c1=O", "IC50": 4.08},
      {"compound": "CCCn1c(=O)c(C(=O)Nc2nnc(C)s2)c(O)c2ccccc21", "IC50": 12},
      {"compound": "COc1ccc(OC)c(Nc2nc(-c3cccs3)cs2)c1", "IC50": 28.2},
      {"compound": "CC(=O)c1sc(NC(=O)C2(F)C(F)(F)C(F)(F)C(F)(F)C(F)(F)C2(F)F)nc1C", "IC50": 0.92},
      {"compound": "COc1ccc(CNc2nc3c(c(=O)n(Cc4ccc(F)cc4)c(=O)n3C)n2C)cc1", "IC50": 22.5},
      {"compound": "CSc1ncc(Cl)c(C(=O)C(C#N)c2nc3c(C)cc(C)cc3c(=O)[nH]2)n1", "note": "(centres undefined)", "IC50": 3.28},
      {"compound": "CN(C)[C@@H]1C(=O)C(C(N)=O)=C(O)[C@@]2(O)C(=O)C3=C(O)c4c(O)ccc(Cl)c4[C@@H](O)[C@H]3C[C@@H]12", "IC50": "< 0.2"},
      {"compound": "CCOc1ccc(S(=O)(=O)Nc2cc(Cl)ccc2O)cc1", "IC50": 9.22},
      {"compound": "Oc1ccccc1-c1cc(-c2ccc3c(c2)OCCO3)n[nH]1", "IC50": 8.15},
      {"compound": "Clc1ccc(OCc2nn3c(C4CCCCC4)nnc3s2)cc1", "IC50": 9.82},
      {"compound": "OC(c1cccc(OCc2ccccc2)c1)c1nnc(-c2ccccc2)o1", "note": "(centres undefined)", "IC50": 72.1},
      {"compound": "Cc1ccc(C(c2nnnn2CCc2ccccc2)N2CCSCC2)cc1", "note": "(centres undefined)", "IC50": 30.9},
      {"compound": "CCN(c1cccc(C(F)(F)F)c1)S(=O)(=O)c1ccc2c(c1)CCN2C(=O)C1CC1", "IC50": 50.9},
      {"compound": "COc1ccc(-n2c(C)nc3c(cnn3-c3ccc(Cl)cc3)c2=O)cc1", "IC50": 20.9},
      {"compound": "Cc1cccc(-n2ncc3c(NCc4ccc5c(c4)OCO5)ncnc32)c1", "IC50": 8.94},
      {"compound": "Cc1ccc(-c2nnn(CC(=O)N(Cc3ccco3)C(C(=O)NC(C)(C)C)c3cccs3)n2)o1", "note": "(centres undefined)", "IC50": 23.3},
      {"compound": "Cc1cccc(NC(=O)c2cc(NC(=O)C3CCCCC3C(=O)O)ccc2N2CCCCC2)c1", "note": "(centres undefined)", "IC50": 6.1},
      {"compound": "CCOC(=O)c1ccc(Oc2nc(NC(C)(C)C)nc(N(C)C)n2)cc1", "IC50": 14.9},
      {"compound": "O=C(Nc1nccs1)C(NS(=O)(=O)c1ccc(Br)s1)c1ccccc1", "note": "(centres undefined)", "IC50": 12.8},
      {"compound": "CCOC(=O)c1cnn(-c2nc3sc4c(c3c(=O)[nH]2)CCCC4)c1N", "IC50": 0.28},
      {"compound": "O=C(Nc1ccc(Br)c(Cl)c1)c1ccco1", "IC50": 8.74},
      {"compound": "CC1CCN(c2nc3ccccc3nc2C(C#N)S(=O)(=O)c2ccccc2)CC1", "note": "(centres undefined)", "IC50": 9.39},
      {"compound": "CC(C)N1CCC2(CC1)N=C(c1ccc3c(c1)OCO3)CC(c1cc(Cl)ccc1O)N2", "note": "(centres undefined)", "IC50": 9.86},
      {"compound": "O=C(Nc1cccc(-c2nnc(-c3ccccc3)o2)c1)c1ccc(Br)o1", "IC50": 5.69},
      {"compound": "CCCOc1ccccc1C1CC(=O)Nc2cc3c(cc21)OCCO3", "note": "(centres undefined)", "IC50": 24.1},
      {"compound": "Cc1c(NC(=O)Nc2ccc(Cl)c(Cl)c2)c(=O)n(-c2ccccc2)n1C", "IC50": 39.6},
      {"compound": "O=C(NCc1ccc2c(c1)OCO2)c1ccc(COc2cccc(Cl)c2)o1", "IC50": 7.25},
      {"compound": "CCOc1ccccc1N1CCN(C(=O)Nc2ccc(F)c(Cl)c2)CC1", "IC50": 10.2},
      {"compound": "COc1cc(S(=O)(=O)N2CCC(O)(c3cccc(C(F)(F)F)c3)CC2)ccc1-n1cnnn1", "IC50": 11.1},
      {"compound": "O=C(NCCc1ccccc1)c1nc2c(nnn2Cc2ccccc2Cl)c(=O)[nH]1", "IC50": 4.65},
      {"compound": "CC(C)OCCCNc1ncnc2c1[nH]c1ccccc12", "IC50": 5.88},
      {"compound": "N#Cc1nc(COc2ccc(-c3ccccc3)cc2)oc1NCc1cccnc1", "IC50": 8.6},
      {"compound": "O=C(c1cccs1)N(Cc1nc2sc3c(c2c(=O)[nH]1)CCCC3)C1CCCC1", "IC50": 9.95},
      {"compound": "Cc1ccc(S(=O)(=O)N(Cc2ccccc2)Cc2ccco2)cc1", "IC50": 10.8},
      {"compound": "Clc1ccc(C2=Nn3c(nnc3-c3n[nH]c4c3CCC4)SC2)cc1Cl", "IC50": 11},
      {"compound": "Cc1cc(C)c(C#N)c(SCS(=O)c2ccc(C(C)(C)C)cc2)n1", "note": "(centres undefined)", "IC50": 40.1},
      {"compound": "CCn1c(SCC(=O)Nc2nc(-c3ccc(C)cc3)cs2)nnc1-c1ccccc1O", "IC50": 4.11},
      {"compound": "COCc1nnc(NC(=O)c2ccc(S(=O)(=O)N3CCCCCC3)cc2)o1", "IC50": 7.62},
      {"compound": "[O-][N+]1=c2ccc(Nc3ccccc3)cc2=NC12CCCCC2", "IC50": 15.3},
      {"compound": "CCN(c1ccccc1)S(=O)(=O)c1ccc(C(=O)Nc2nnc(COC)o2)cc1", "IC50": 3.23},
      {"compound": "N#Cc1nc(COc2ccccc2)oc1N1CCN(Cc2ccccc2)CC1", "IC50": 14.3},
      {"compound": "O=c1[nH]c(=O)n(C2CCCCCC2)c(O)c1C=NCc1ccc(F)cc1", "IC50": 14.6}
    ]}
  ]
}
